For assay [1], the target named is T1, Voltage-dependent T-type calcium channel subunit alpha-1H (Homo sapiens, UniProt O95180). The assay is described as follows: Antagonist activity at human alpha1H T-type calcium channel expressed in HEK293 cells at 1 uM by patch clamp technique. It counts as functional, cell-based. The gist of the method:
(§1)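 Whole-cell patch clamp. Peak inward current measured before and after compound addition to the bath.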
In general terms: In patch-clamp work, channel activity is measured electrically.

The target in assay [2] is T1, Voltage-dependent T-type calcium channel subunit alpha-1H. The experiment in a line: Antagonist activity at human alpha1H T-type calcium channel expressed in HEK293 cells by patch clamp technique. It counts as functional, cell-based. In a few lines:
as §1

Assay [3] deals with Voltage-gated L-type calcium channel (Rattus norvegicus, UniProt P22002+Q02485+P27732). The assay is described as follows: Antagonist activity at L-type calcium channel in rat aorta. It counts as functional, tissue-based. The gist of the method: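 Rat aorta rings contracted near-maximally with KCl. Test compound added at increasing doses, and IC50 taken for inhibition of force as a functional L-type calcium channel read-out.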

The nature of assay [4]: Ratio of IC50 for L-type calcium channel in rat aorta method to IC50 for human T-type calcium channel in patch clamp method. It counts as tissue-based.

T1 sequence (O95180 whole entry): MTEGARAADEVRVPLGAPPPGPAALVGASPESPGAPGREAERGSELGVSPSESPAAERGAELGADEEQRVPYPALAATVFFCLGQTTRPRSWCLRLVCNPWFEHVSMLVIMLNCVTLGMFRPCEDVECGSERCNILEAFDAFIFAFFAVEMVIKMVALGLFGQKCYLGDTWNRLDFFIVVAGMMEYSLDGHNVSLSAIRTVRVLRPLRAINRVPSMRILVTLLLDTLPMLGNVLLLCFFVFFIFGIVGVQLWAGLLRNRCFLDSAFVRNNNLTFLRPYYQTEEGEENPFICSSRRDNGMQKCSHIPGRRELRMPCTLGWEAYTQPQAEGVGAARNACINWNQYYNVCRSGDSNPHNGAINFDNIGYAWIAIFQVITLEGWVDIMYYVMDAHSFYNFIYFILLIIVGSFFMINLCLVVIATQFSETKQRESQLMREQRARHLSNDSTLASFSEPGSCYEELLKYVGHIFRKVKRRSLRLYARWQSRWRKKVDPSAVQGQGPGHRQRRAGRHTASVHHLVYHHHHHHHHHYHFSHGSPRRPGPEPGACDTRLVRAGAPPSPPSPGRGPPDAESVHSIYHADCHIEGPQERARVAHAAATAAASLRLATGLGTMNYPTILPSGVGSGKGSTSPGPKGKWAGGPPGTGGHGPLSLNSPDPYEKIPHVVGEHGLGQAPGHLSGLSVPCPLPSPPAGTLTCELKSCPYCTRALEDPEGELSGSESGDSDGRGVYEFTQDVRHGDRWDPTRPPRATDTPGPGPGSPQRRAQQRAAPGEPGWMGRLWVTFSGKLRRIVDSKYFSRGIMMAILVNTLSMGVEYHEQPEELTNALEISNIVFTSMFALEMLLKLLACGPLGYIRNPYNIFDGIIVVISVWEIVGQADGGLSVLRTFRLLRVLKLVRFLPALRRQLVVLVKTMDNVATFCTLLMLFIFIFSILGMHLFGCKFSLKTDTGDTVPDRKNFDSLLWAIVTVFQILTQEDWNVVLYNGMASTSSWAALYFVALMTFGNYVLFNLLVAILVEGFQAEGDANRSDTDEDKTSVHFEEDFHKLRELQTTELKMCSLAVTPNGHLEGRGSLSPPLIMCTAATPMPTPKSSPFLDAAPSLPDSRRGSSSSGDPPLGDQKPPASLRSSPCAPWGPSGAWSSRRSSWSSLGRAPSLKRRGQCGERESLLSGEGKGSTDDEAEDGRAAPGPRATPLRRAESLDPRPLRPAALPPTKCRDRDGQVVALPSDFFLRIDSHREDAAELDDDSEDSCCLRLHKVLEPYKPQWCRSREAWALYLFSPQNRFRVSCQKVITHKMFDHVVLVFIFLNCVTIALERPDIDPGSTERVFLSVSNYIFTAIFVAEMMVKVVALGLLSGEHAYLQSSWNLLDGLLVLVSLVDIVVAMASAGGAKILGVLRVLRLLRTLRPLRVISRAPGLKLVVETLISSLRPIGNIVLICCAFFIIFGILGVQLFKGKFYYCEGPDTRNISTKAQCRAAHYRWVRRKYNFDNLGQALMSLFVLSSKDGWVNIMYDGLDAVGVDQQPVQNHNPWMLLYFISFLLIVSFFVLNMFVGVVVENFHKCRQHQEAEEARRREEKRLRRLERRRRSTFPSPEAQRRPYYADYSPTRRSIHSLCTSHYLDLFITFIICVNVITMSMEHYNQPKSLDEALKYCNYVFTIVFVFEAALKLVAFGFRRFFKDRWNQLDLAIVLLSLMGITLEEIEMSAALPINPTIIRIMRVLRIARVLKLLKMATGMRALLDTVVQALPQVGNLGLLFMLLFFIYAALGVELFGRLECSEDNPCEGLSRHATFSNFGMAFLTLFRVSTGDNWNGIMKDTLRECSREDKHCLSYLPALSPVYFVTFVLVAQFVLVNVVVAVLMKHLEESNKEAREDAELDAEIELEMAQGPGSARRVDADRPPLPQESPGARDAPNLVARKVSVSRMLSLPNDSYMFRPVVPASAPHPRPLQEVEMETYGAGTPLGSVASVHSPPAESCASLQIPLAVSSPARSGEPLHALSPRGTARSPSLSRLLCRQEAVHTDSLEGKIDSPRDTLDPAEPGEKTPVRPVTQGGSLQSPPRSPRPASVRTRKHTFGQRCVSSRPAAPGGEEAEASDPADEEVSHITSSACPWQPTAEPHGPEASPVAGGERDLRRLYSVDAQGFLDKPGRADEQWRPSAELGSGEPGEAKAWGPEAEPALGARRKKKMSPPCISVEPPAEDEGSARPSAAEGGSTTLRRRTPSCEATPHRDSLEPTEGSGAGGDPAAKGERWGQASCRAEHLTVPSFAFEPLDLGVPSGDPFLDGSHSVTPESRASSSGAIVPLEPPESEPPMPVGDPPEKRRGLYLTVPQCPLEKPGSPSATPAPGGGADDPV

A word on the inhibition: it is the drop in the measured response relative to a control, in per cent. On to `CC(=O)N(CCCN(C)S(=O)(=O)c1ccc(Oc2ccccc2)cc1)C(CC(=O)OC(C)C)c1cccc(Cl)c1` (stereo unspecified), for which, in assay [1], the inhibition turned out to be 17%.
The term IC50 denotes the concentration that gives 50% inhibition. Consider `CC(C)OC(=O)CN(c1cccc(Cl)c1)S(=O)(=O)c1cccc(NC(=O)CCNC(=O)OCc2ccccc2)c1`, for which the figures for the half-maximal inhibitory concentration (IC50) in assay [2] and in assay [3] were 0.42 µM and 17 µM, respectively. For the same compound, in assay [1], the inhibition worked out at 73%. Also, the Ratio IC50 in assay [4] is 41.
For `CN(C)CCNC(=O)CN(c1cccc(Cl)c1)S(=O)(=O)c1cccc(NC(=O)CN(C)C(=O)OCc2ccccc2)c1`, the inhibition in assay [1] was determined as 22%.
Same read-out and setting: for `CC(C)OC(=O)CN(c1cccc(Cl)c1)S(=O)(=O)c1cccc(NC(=O)Cc2ccccc2)c1` the value was 40%.
For `COCC(=O)O[C@]1(CCN(C)CCCc2nc3ccccc3[nH]2)CCc2cc(F)ccc2[C@@H]1C(C)C` [MIBEFRADIL], the IC50 in assay [3] was 7 µM.
For the compound `CC(C)NC(=O)CN(c1cccc(Cl)c1)S(=O)(=O)c1cccc(NC(=O)CN(C)C(=O)OCc2ccccc2)c1`, the IC50 in assay [2] was 1.7 µM; in assay [3], greater than 30 µM. The Ratio IC50 in assay [4] was greater than 17.
As to `CC(C)OC(=O)c1ccc(NC(=O)CN(C)C(=O)OCc2ccccc2)cc1-c1cccc(Cl)c1`, the inhibition in assay [1] stood at 24%.
Take `CC(C)OC(=O)CN(c1cccc(Cl)c1)S(=O)(=O)c1cccc(NC(=O)CCc2ccccc2)c1`: the IC50 in assay [2] is 0.54 µM; in assay [3], greater than 30 µM. Moreover, the Ratio IC50 in assay [4] was greater than 55.
On to `CC(C)OC(=O)c1ccc(NC(=O)CCc2ccccc2)cc1-c1cccc(Cl)c1`, for which, in assay [1], the inhibition stood at 6%.
For `CC1=C(C(=O)OC(C)C)C(c2cccc(Cl)c2)N(CCCN(C)C(=O)c2ccc(Oc3ccccc3)cc2)C(=O)N1` (stereo unspecified), the figures for the concentration for half-maximal inhibition (IC50) in assay [2] and in assay [3] were 0.25 µM and 2.1 µM, respectively.
On to `CC(C)CCCN(c1cccc(Cl)c1)S(=O)(=O)c1cccc(NC(=O)CN(C)C(=O)OCc2ccccc2)c1`, for which the half-inhibitory concentration (IC50) came to 0.18 µM in assay [2] and 12 µM in assay [3]. In addition, the Ratio IC50 in assay [4] turned out to be 67.
For `CN(CC(=O)Nc1cccc(S(=O)(=O)N(Cc2ccccc2)c2cccc(Cl)c2)c1)C(=O)OCc1ccccc1`, in that order: 0.11 µM, 12 µM and 109.
In the case of `CC1=C(C(=O)OC(C)C)C(c2cccc(Cl)c2)N(CCCN(C)C(=O)c2ccc(Oc3ccccc3)cc2)C(=O)N1` (single isomer, unassigned; enantiomer 2), the values for the 50% inhibitory concentration (IC50) in assay [2] and in assay [3] were 0.65 µM and 3.8 µM, respectively.
For the compound `CN(CC(=O)Nc1cccc(S(=O)(=O)N(CC(=O)O)c2cccc(Cl)c2)c1)C(=O)OCc1ccccc1`, the inhibition in assay [1] was determined as 11%.
As for `CC(=O)N(CCCN(C)S(=O)(=O)c1ccc(Oc2ccccc2)cc1)Cc1cccc(Cl)c1`, the inhibition in assay [1] came out at 30%.
The same measure, in the same setting: for `CC(=O)Nc1cccc(S(=O)(=O)N(CC(=O)OC(C)C)c2cccc(Cl)c2)c1` the value was 0%.
The same measure, in the same setting: for `CCOC(=O)CN(c1cccc(Cl)c1)S(=O)(=O)c1cccc(NC(=O)CN(C)C(=O)OCc2ccccc2)c1` the value was 35%.
For `CC(C)OC(=O)CN(c1cccc(Cl)c1)S(=O)(=O)c1cccc(NC(=O)CN(C)C(=O)OCc2ccccc2)c1`, the IC50 in assay [2] is 0.24 µM; in assay [3], 15 µM. Also, the inhibition in assay [1] was determined as 78%. Also, the Ratio IC50 in assay [4] stood at 62.
`CC1=C(C(=O)OC(C)C)C(c2cccc(Cl)c2)N(CCCN(C)C(=O)c2ccc(Oc3ccccc3)cc2)C(=O)N1` (single isomer, unassigned; enantiomer 1): in assay [2], the 50% inhibitory concentration (IC50) was found to be 0.18 µM.
As to `CC(=O)N(CCCN(C)C(=O)c1ccc(Oc2ccccc2)cc1)Cc1cccc(Cl)c1`, in assay [1], the inhibition turned out to be 5%.

For the origin of these results see ChEMBL document CHEMBL1143108, “Design and SAR of selective T-type calcium channel antagonists containing a biaryl sulfonamide core” (Bioorg Med Chem Lett, 2008).
